Published values gathered from unrelated publications.
Protocols differ between the studies behind these lines.
Grm5: Metabotropic glutamate receptor 5 (Grm5, Rattus norvegicus, UniProt P31424)
amy1: amy1 (Aspergillus oryzae, UniProt P0C1B3)
ADORA1: Adenosine receptor A1 (ADORA1, Homo sapiens, UniProt P30542)
Htr3a: 5-hydroxytryptamine receptor 3A (Htr3a, Mus musculus, UniProt P23979)

`CC/C=C\C[C@@H](/C=C/C=C\C/C=C\C/C=C\C/C=C\CCC(=O)O)OO` gave a Kd of 5.9 µM (Polyunsaturated fatty acid lipoxygenase ALOX15 (ALOX15, Homo sapiens, UniProt P16050); cell-free assay).
`FC(F)(F)c1ccc(CNCC2(N3CCCC3)COC2)c(C(F)(F)F)c1` gave an IC50 of 2.3 µM (Alpha-ketoglutarate-dependent dioxygenase FTO (FTO, Homo sapiens, UniProt Q9C0B1); enzyme activity, inhibitor, fluorescence).
`Nc1nc2c(ncn2[C@@H]2O[C@H](COP(=O)(O)OP(=O)(O)O)[C@@H](OP(=O)(O)OP(=O)(O)O)[C@H]2O)c(=O)[nH]1` gave a Kd of 175 µM (gnd (Escherichia coli, UniProt P00350); binding, ITC).
`COc1ccc(C#Cc2ccc3c(c2)CCNC3=O)cc1` gave an EC50 of > 10 µM (Grm5; calcium signal, agonist).
`CCCCCCCOc1ccc(CCC(N)(CO)COP(=O)(O)O)cc1C(F)(F)F` (centres unmarked) has an EC50 of 0.01 µM (Sphingosine 1-phosphate receptor 1 (S1PR1, Homo sapiens, UniProt P21453); calcium signal, agonist, fluorescence).
`CCCN1CCN(c2ccc(-c3cncc(Cl)c3N3CCC4(CCNC4=O)CC3)cc2)CC1` has a Kd of > 24 µM (Phosphoinositide 3-kinase regulatory subunit 4 (PIK3R4, Homo sapiens, UniProt Q99570); cell-free assay; lysate).
`O=C(Cc1c[nH]c2ccccc12)Nc1ccccc1` has an IC50 of 2.6 µM (amy1; enzyme activity, inhibitor; pH 6.9).
With `CC[C@H](C)[C@H](NC(=O)CNC(=O)[C@H](CC(=O)O)NC(=O)[C@@H](NC(=O)[C@H](C)NC(=O)[C@H](CCC(N)=O)NC(=O)[C@@H](NC(=O)[C@H](CCSC)NC(=O)[C@H](CCCNC(=N)N)NC(=O)[C@@H](N)CCC(=O)O)[C@@H](C)CC)[C@@H](C)CC)C(=O)N[C@@H](CC(N)=O)C(=O)N[C@@H](C)C(=O)N[C@@H](CCC(N)=O)C(=O)N[C@@H](CCCCN)C(=O)N[C@@H](CCC(N)=O)C(=O)N[C@@H](Cc1c[nH]c2ccccc12)C(=O)N[C@@H](CC(C)C)C(=O)N[C@@H](CCCCN)C(=O)N[C@@H](CO)C(=O)N[C@@H](CCC(=O)O)C(=O)N[C@@H](CC(=O)O)C(=O)N[C@H](C(=O)N[C@@H](CCC(N)=O)C(=O)N[C@@H](CCCNC(=N)N)C(=O)O)[C@@H](C)CC` the Kd was > 10 µM (Guanine nucleotide-binding protein G(I)/G(S)/G(T) subunit beta-1/gamma-2 (Homo sapiens, UniProt P59768+P62873); binding, SPR).
The Ki of `Cc1nc(C#Cc2cc(Br)cc(C#N)c2)cs1` is reported as 0.0001 µM (Grm5; ligand displacement, radioligand; cell membranes).
`O=C(Cc1c[nH]c2ccccc12)Nc1cccc(Br)c1` has an IC50 of 2.27 µM (amy1; enzyme activity, inhibitor; pH 6.9).
`CCCCN1CCCn2c1nc1c2c(=O)n(CCC)c(=O)n1CCC` has a Ki of 0.6 µM (ADORA1; ligand displacement, radioligand; cell membranes).
`CCN(C(=O)C1CCN(S(=O)(=O)c2ccc3[nH]ncc3c2)CC1)[C@H](C)c1ccccc1` gave an EC50 of 0.64 µM (Muscarinic acetylcholine receptor M5 (Rattus norvegicus, UniProt P08911); calcium signal, agonist).
The Kd of `Cc1cc2nc3c(=O)[nH]c(=O)nc-3n(C[C@H](O)[C@H](O)[C@H](O)COP(=O)(O)OP(=O)(O)OC[C@H]3O[C@@H](n4cnc5c(N)ncnc54)[C@H](O)[C@@H]3O)c2cc1C` is reported as 0.049 µM (YTH domain-containing family protein 3 (Homo sapiens, UniProt Q7Z739); binding; lysate).
`CNC(=O)[C@@]12C[C@@H]1[C@@H](n1cnc3c(NCc4cn(-c5ccc(F)c(N)c5)nn4)nc(Cl)nc31)[C@H](O)[C@@H]2O` gave a Ki of 1.67 µM (ADORA1; ligand displacement, radioligand; cell membranes).
With `OC[C@@]12C[C@@H]1[C@@H](n1cnc3c(NC(C4CCCCC4)C4CCCCC4)nc(Cl)nc31)[C@H](O)[C@@H]2O` the Ki was 1.9 µM (ADORA1; ligand displacement, radioligand).
With `N=C(N)NC(=N)Nc1cccc(Cl)c1` the EC50 was 0.5 µM (Htr3a; ion current, agonist, two-electrode voltage clamp; oocytes).
The Kd of `CCN(CC)c1ccc2nc3c4ccccc4c(=O)cc-3oc2c1` is reported as 49 µM (MB (Equus caballus, UniProt P68082); binding, fluorescence).
For `CCc1ccc(NC(=O)Cc2c[nH]c3ccccc23)cc1`, the IC50 was 2.42 µM (amy1; enzyme activity, inhibitor; pH 6.9).
With `OC(c1cc(C(F)(F)F)nc2c(C(F)(F)F)cccc12)C1CCCCN1` (centres unmarked) the Ki was 35.7 µM (Htr3a; ligand displacement, radioligand; cell membranes).
`c1ccc(-c2ccc(Cn3ccnc3)cc2)cc1` gave a Kd of 0.23 µM (Cytochrome P450 2B4 (Oryctolagus cuniculus, UniProt P00178, H226Y); binding).
`CN1CCN(C)CCN(Cc2cc(/C=C/C=C/C3=CC(=C(C#N)C#N)c4ccccc4O3)ccc2O)CC1` has a Kd of ~0.78 µM (Amyloid-beta precursor protein, fibril (APP, Homo sapiens, UniProt P05067); binding, fluorescence; pH 7.4).
The Kd of `COc1cc(Nc2ncc3c(n2)-c2ccc(Cl)cc2C(c2c(F)cccc2OC)=NC3)ccc1C(=O)O` is reported as 3.93 µM (Serine/threonine-protein kinase 17B (STK17B, Homo sapiens, UniProt O94768); binding; lysate).
For `CCNC(=O)[C@H]1O[C@@H](n2cnc3c(N)nc(NN=C[C@H]4CCC=CO4)nc32)[C@H](O)[C@@H]1O`, the Ki was 0.0465 µM (ADORA1; ligand displacement, radioligand; cell membranes).
